Data published in ChEMBL document CHEMBL5226356, “Ring Size as an Independent Variable in Cyclooligomeric Depsipeptide Antiarrhythmic Activity” (ACS Med Chem Lett, 2021).
Active and inactive are the calls of the source. The calls are words filed in the database; no cut-off is given here.

Tests used:
[1] = target: Ryanodine receptor 2 (Mus musculus, UniProt E9Q401); assay: Inhibition of RyR2 in Casq2 gene knockout mouse cardiomyocytes assessed as reduction in calcium sparks frequency incubated for 30 mins; format: cell-based, Cardiomyocyte
Outline: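 Saponin-permeabilized isolated ventricular cardiomyocytes (sarcolemma opened, SR membrane intact) incubated 30 min with compound across a concentration range for concentration-response curves. Read-out is frequency of spontaneous Ca2+ sparks, used as a measure of RyR2 activity. DMSO served as vehicle.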

[2] = Kinetic solubility of the compound in phosphate buffer at pH 7.4 at 25 uM incubated for 2 hrs by nephelometry; format: physicochemical; settings: pH 7.4, 2 h
[3] = Kinetic solubility of the compound in Hanks Bile Salt Solution at 25 uM incubated for 2 hrs by nephelometry; format: ADME
[4] = target: Ryanodine receptor 2 (Mus musculus) (UniProt E9Q401); assay: Inhibition of RyR2 in Casq2 gene knockout mouse cardiomyocytes assessed as reduction in calcium sparks frequency at 25 uM incubated for 10 mins; format: cell-based; settings: Cardiomyocyte
Outline: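 Isolated ventricular cardiomyocytes permeabilized with saponin, which opens the sarcolemma but leaves the SR membrane intact. Cells incubated 10 min with 25 μM compound or DMSO vehicle. RyR2 activity read as spontaneous Ca2+ spark frequency and compared to vehicle; statistics by one-way ANOVA with Tukey's posthoc test.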

[5] = target: Ryanodine receptor 2 (Mus musculus) (UniProt E9Q401); assay: Inhibition of RyR2 in Casq2 gene knockout mouse cardiomyocytes assessed as reduction in calcium sparks frequency at 25 uM incubated for 60 mins; format: cell-based; settings: Cardiomyocyte
Outline: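 Isolated ventricular cardiomyocytes were permeabilized with saponin, which opens the sarcolemma but leaves the SR membrane intact. Cells were incubated with 25 μM compound or DMSO vehicle for 60 min (extended from the 10 min screen). RyR2 activity was read as the frequency of Ca2+ sparks relative to vehicle. Statistics were one-way ANOVA with Tukey's post hoc test.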

Ryanodine receptor 2 (Mus musculus), sequence (E9Q401 whole entry): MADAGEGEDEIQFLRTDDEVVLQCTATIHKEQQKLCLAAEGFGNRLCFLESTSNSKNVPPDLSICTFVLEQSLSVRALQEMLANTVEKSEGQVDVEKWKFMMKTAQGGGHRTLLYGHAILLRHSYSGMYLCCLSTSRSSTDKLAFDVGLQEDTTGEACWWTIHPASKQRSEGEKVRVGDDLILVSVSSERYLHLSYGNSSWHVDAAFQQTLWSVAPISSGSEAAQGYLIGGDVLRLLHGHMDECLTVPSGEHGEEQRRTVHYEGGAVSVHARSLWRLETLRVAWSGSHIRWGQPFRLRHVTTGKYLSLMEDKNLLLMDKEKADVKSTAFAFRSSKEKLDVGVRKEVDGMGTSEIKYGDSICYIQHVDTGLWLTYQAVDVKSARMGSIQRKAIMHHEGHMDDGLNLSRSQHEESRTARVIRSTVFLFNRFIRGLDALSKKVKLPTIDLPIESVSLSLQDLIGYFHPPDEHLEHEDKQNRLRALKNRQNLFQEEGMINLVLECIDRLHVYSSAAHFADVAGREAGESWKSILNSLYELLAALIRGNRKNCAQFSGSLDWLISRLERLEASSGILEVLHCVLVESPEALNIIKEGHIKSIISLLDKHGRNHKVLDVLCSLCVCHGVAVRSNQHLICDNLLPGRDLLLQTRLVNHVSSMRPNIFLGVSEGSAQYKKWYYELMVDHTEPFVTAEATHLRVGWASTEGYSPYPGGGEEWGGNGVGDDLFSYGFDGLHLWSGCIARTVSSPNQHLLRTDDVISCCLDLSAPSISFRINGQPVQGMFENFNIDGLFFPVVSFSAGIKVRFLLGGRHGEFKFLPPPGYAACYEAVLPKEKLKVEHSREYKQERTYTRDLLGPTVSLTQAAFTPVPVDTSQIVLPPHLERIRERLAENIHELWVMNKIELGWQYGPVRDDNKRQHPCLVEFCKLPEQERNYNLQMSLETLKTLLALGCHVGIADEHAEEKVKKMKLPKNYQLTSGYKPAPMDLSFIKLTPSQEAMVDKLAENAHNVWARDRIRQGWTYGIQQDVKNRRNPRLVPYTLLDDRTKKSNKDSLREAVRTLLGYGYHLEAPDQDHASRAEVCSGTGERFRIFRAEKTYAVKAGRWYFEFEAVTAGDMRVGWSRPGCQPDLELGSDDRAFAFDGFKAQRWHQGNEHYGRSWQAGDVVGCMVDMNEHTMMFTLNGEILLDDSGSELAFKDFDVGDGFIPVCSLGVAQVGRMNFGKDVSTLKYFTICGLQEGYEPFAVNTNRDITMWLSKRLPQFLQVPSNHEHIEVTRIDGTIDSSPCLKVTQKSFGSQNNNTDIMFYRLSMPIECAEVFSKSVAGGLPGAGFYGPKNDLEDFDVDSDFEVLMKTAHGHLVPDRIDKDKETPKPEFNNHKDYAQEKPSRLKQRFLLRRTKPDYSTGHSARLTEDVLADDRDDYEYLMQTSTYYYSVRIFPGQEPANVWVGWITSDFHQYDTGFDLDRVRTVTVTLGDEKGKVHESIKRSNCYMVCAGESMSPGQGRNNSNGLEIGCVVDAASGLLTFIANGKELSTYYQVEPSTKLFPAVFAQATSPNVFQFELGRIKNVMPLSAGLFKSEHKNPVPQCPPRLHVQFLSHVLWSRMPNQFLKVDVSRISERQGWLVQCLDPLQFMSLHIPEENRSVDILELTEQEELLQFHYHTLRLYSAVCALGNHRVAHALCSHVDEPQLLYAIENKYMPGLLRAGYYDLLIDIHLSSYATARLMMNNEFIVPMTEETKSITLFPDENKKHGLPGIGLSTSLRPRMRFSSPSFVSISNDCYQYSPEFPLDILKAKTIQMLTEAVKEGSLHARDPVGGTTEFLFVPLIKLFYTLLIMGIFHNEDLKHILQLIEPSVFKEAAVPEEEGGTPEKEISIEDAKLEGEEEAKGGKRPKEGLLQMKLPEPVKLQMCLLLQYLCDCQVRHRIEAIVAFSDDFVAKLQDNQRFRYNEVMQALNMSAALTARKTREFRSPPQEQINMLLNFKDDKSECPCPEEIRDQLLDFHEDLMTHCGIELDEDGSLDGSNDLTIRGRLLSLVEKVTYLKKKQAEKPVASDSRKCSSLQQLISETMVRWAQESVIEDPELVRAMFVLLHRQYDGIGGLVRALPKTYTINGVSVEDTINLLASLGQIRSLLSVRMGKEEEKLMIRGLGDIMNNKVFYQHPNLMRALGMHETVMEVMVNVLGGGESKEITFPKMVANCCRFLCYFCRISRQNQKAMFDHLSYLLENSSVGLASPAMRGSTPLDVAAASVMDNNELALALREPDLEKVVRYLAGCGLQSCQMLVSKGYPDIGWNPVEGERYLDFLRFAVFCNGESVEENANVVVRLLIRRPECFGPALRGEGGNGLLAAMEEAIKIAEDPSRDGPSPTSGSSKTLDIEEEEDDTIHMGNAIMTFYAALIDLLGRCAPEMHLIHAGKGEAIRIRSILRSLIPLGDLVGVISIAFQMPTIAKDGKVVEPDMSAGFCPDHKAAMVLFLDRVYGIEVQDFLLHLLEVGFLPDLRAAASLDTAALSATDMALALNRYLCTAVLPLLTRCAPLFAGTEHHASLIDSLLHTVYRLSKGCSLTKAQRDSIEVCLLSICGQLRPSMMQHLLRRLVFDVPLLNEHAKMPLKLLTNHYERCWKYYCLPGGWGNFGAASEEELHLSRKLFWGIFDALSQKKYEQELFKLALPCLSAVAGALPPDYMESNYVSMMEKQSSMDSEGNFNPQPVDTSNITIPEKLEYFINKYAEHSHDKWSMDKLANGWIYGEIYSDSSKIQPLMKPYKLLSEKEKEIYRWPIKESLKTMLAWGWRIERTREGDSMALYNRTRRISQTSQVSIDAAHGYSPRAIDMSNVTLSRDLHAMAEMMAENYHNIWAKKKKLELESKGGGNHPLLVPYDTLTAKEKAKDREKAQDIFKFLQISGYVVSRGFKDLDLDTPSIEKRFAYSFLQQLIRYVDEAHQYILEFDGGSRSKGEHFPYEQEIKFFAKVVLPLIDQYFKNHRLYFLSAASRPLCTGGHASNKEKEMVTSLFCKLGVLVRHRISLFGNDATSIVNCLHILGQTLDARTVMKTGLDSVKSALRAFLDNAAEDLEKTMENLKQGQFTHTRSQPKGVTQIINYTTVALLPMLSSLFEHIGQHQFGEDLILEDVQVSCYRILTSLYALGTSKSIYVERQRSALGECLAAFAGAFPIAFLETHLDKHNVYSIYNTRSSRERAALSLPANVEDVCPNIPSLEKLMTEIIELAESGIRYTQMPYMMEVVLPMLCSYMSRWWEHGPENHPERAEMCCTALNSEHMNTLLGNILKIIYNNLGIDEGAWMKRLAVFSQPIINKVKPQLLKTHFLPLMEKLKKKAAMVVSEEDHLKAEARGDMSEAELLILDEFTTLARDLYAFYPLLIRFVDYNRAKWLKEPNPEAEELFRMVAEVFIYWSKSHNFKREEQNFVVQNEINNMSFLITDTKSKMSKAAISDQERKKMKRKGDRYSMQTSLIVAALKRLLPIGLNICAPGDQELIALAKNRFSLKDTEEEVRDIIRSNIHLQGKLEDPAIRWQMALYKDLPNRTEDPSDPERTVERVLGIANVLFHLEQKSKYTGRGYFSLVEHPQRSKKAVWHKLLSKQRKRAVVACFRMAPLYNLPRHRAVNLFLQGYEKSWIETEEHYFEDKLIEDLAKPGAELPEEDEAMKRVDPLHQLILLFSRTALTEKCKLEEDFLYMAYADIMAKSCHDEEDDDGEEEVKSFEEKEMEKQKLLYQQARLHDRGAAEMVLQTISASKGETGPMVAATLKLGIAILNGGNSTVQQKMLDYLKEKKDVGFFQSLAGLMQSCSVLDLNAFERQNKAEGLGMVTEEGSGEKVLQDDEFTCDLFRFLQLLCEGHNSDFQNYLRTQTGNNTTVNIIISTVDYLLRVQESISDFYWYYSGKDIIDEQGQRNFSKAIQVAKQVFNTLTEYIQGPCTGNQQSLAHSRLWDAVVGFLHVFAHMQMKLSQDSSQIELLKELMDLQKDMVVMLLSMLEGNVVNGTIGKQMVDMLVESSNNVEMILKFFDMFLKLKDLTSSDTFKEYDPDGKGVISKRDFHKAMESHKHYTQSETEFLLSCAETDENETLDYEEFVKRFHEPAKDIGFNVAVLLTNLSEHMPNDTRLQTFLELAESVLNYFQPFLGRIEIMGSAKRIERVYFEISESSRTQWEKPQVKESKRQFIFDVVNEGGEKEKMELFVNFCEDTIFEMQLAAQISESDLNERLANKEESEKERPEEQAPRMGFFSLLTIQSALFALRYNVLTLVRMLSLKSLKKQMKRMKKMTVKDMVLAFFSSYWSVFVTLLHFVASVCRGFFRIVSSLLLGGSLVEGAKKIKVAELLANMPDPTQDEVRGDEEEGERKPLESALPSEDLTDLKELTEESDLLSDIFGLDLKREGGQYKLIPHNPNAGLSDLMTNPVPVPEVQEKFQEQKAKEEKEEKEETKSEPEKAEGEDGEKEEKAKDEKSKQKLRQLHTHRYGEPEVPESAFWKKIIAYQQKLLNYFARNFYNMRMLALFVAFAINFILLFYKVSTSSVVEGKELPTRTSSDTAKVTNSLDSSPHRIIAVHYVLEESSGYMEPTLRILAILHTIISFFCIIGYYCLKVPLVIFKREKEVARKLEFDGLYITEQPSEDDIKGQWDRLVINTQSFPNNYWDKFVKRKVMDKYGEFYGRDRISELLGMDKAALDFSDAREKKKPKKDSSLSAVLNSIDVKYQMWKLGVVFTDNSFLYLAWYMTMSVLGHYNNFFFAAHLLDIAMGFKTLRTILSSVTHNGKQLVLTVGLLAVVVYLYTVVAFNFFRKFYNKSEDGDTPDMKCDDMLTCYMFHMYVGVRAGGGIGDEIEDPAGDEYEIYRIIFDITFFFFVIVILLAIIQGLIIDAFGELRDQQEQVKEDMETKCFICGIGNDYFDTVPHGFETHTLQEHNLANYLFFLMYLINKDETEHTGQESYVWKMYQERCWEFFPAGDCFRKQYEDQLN
Ryanodine receptor 2, sequence (E9Q401 whole entry): as above

| inhibition [5] | Structure (SMILES) | IC50 [1] [nM] | Kinetic_solubility [2] | Kinetic_solubility [3] | inhibition [4] |
| --- | --- | --- | --- | --- | --- |
|  | CCCCC[C@@H]1OC(=O)[C@@H](C)N(C)C(=O)[C@H](CCCCC)OC(=O)[C@@H](C)N(C)C(=O)[C@H](CCCCC)OC(=O)[C@@H](C)N(C)C1=O | 3880 | Soluble | Soluble | Active |
|  | CCCCC[C@H]1OC(=O)[C@H](C)N(C)C1=O |  | Soluble | Soluble | inactive |
|  | CCCCC[C@@H]1OC(=O)[C@@H](C)N(C)C(=O)[C@H](CCCCC)OC(=O)[C@@H](C)N(C)C(=O)[C@H](CCCCC)OC(=O)[C@@H](C)N(C)C(=O)[C@H](CCCCC)OC(=O)[C@@H](C)N(C)C1=O | 1890 | Soluble | Soluble | Active |
| inactive | CCCCC[C@@H]1OC(=O)[C@@H](C)N(C)C(=O)[C@H](CCCCC)OC(=O)[C@@H](C)N(C)C1=O |  | Soluble | Soluble | inactive |
|  | CCCCC[C@@H]1OC(=O)[C@@H](C)N(C)C(=O)[C@H](CCCCC)OC(=O)[C@@H](C)N(C)C(=O)[C@H](CCCCC)OC(=O)[C@@H](C)N(C)C(=O)[C@H](CCCCC)OC(=O)[C@@H](C)N(C)C(=O)[C@H](CCCCC)OC(=O)[C@@H](C)N(C)C(=O)[C@H](CCCCC)OC(=O)[C@@H](C)N(C)C1=O |  | Soluble | Soluble | inactive |
| inactive | CCCCC[C@H](OC(=O)[C@@H](C)N(C)C(=O)[C@H](CCCCC)OC(=O)[C@@H](C)N(C)C(=O)OC(C)(C)C)C(=O)OCc1ccccc1 |  |  |  |  |

| Structure (SMILES) | inhibition [5] | IC50 [1] [nM] | Kinetic_solubility [2] | Kinetic_solubility [3] | inhibition [4] |
| --- | --- | --- | --- | --- | --- |
| CCCCC[C@@H]1OC(=O)[C@@H](C)N(C)C(=O)[C@H](CCCCC)OC(=O)[C@@H](C)N(C)C(=O)[C@H](CCCCC)OC(=O)[C@@H](C)N(C)C(=O)[C@H](CCCCC)OC(=O)[C@@H](C)N(C)C(=O)[C@H](CCCCC)OC(=O)[C@@H](C)N(C)C1=O | inactive |  | Soluble | Soluble | inactive |
